Experimental data taken from ChEMBL document CHEMBL5058577, “EUbOPEN Chemogenomics Library 2 (Multiplex)” (2022).

Test system: HEK-293T
Assay: Multiplex assay against HEK293T
Type: toxicity, cell-based
Details: human
Outline: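 On a CQ1 microscope at 37°C and 5% CO2, live cells were imaged after compound addition. They had been stained at seeding with Hoechst33342, BioTracker Green Microtubule Cytoskeleton Dye, MitoTracker Red and Annexin V Alexa Fluor 680. CellPathfinder machine-learning gating assigned cells to Hoechst high-intensity objects or normal cells, normal cells to healthy, pyknosed or fragmented nuclei, and pyknosed cells to mitotic or apoptotic. Tubulin, mitochondrial-mass and membrane-permeability phenotypes are per cents of healthy-nucleus cells.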

[1] = 12 h, 1 µM, compound concentration 1 uM, replicate 1
[2] = 12 h, 1 µM, compound concentration 1 uM, replicate 2
[3] = 12 h, 10 µM, compound concentration 10 uM, replicate 1
[4] = 12 h, 10 µM, compound concentration 10 uM, replicate 2
[5] = 24 h, 1 µM, compound concentration 1 uM, replicate 1
[6] = 24 h, 1 µM, compound concentration 1 uM, replicate 2
[7] = 24 h, 10 µM, compound concentration 10 uM, replicate 1
[8] = 24 h, 10 µM, compound concentration 10 uM, replicate 2
[9] = 48 h, 1 µM, compound concentration 1 uM, replicate 1
[10] = 48 h, 1 µM, compound concentration 1 uM, replicate 2
[11] = 48 h, 10 µM, compound concentration 10 uM, replicate 1
[12] = 48 h, 10 µM, compound concentration 10 uM, replicate 2

Compound: Nc1nc(-c2ccco2)c2cnn(Cc3ccccc3F)c2n1
- Population Apoptotic (%) [1]: 37%
- Population Fragmented Nuclei (%) [1]: 6%
- Population Healthy Nuclei (%) [1]: 76%
- Population Hoechst High Intensity Objects (%) [1]: 9%
- Population Membrane Permeable-Phenotype (%) [1]: 0%
- Population Mitochondria Different-Phenotype (%) [1]: 58%
- Population Mitotic Cells (%) [1]: 62%
- Population Normal (%) [1]: 90%
- Population Pyknosed Nuclei (%) [1]: 16%
- Population Tubulin-Different-Phenotype (%) [1]: 41%
- Total Cell Count [1]: 300
- Population Apoptotic (%) [2]: 36%
- Population Fragmented Nuclei (%) [2]: 5%
- Population Healthy Nuclei (%) [2]: 81%
- Population Hoechst High Intensity Objects (%) [2]: 11%
- Population Mitochondria Different-Phenotype (%) [2]: 64%
- Population Mitotic Cells (%) [2]: 63%
- Population Normal (%) [2]: 88%
- Population Pyknosed Nuclei (%) [2]: 13%
- Population Tubulin-Different-Phenotype (%) [2]: 23%
- Total Cell Count [2]: 404
- Population Apoptotic (%) [3]: 33%
- Population Fragmented Nuclei (%) [3]: 7%
- Population Healthy Nuclei (%) [3]: 73%
- Population Hoechst High Intensity Objects (%) [3]: 8%
- Population Membrane Permeable-Phenotype (%) [3]: 0%
- Population Mitochondria Different-Phenotype (%) [3]: 61%
- Population Mitotic Cells (%) [3]: 66%
- Population Normal (%) [3]: 91%
- Population Pyknosed Nuclei (%) [3]: 19%
- Population Tubulin-Different-Phenotype (%) [3]: 43%
- Total Cell Count [3]: 306
- Population Apoptotic (%) [4]: 40%
- Population Fragmented Nuclei (%) [4]: 6%
- Population Healthy Nuclei (%) [4]: 76%
- Population Hoechst High Intensity Objects (%) [4]: 12%
- Population Mitochondria Different-Phenotype (%) [4]: 68%
- Population Mitotic Cells (%) [4]: 60%
- Population Normal (%) [4]: 87%
- Population Pyknosed Nuclei (%) [4]: 17%
- Population Tubulin-Different-Phenotype (%) [4]: 26%
- Total Cell Count [4]: 265
- Population Apoptotic (%) [5]: 30%
- Population Fragmented Nuclei (%) [5]: 7%
- Population Healthy Nuclei (%) [5]: 77%
- Population Hoechst High Intensity Objects (%) [5]: 7%
- Population Membrane Permeable-Phenotype (%) [5]: 0%
- Population Mitochondria Different-Phenotype (%) [5]: 36%
- Population Mitotic Cells (%) [5]: 69%
- Population Normal (%) [5]: 92%
- Population Pyknosed Nuclei (%) [5]: 15%
- Population Tubulin-Different-Phenotype (%) [5]: 26%
- Total Cell Count [5]: 396
- Population Apoptotic (%) [6]: 28%
- Population Fragmented Nuclei (%) [6]: 9%
- Population Healthy Nuclei (%) [6]: 81%
- Population Hoechst High Intensity Objects (%) [6]: 5%
- Population Mitochondria Different-Phenotype (%) [6]: 46%
- Population Mitotic Cells (%) [6]: 71%
- Population Normal (%) [6]: 94%
- Population Pyknosed Nuclei (%) [6]: 9%
- Population Tubulin-Different-Phenotype (%) [6]: 17%
- Total Cell Count [6]: 514
- Population Apoptotic (%) [7]: 38%
- Population Fragmented Nuclei (%) [7]: 11%
- Population Healthy Nuclei (%) [7]: 67%
- Population Hoechst High Intensity Objects (%) [7]: 6%
- Population Membrane Permeable-Phenotype (%) [7]: 2%
- Population Mitochondria Different-Phenotype (%) [7]: 52%
- Population Mitotic Cells (%) [7]: 61%
- Population Normal (%) [7]: 93%
- Population Pyknosed Nuclei (%) [7]: 21%
- Population Tubulin-Different-Phenotype (%) [7]: 31%
- Total Cell Count [7]: 334
- Population Apoptotic (%) [8]: 35%
- Population Hoechst High Intensity Objects (%) [8]: 10%
- Population Membrane Permeable-Phenotype (%) [8]: 0%
- Population Mitochondria Different-Phenotype (%) [8]: 59%
- Population Mitotic Cells (%) [8]: 64%
- Population Normal (%) [8]: 89%
- Population Tubulin-Different-Phenotype (%) [8]: 23%
- Total Cell Count [8]: 328
- Population Apoptotic (%) [9]: 32%
- Population Fragmented Nuclei (%) [9]: 12%
- Population Healthy Nuclei (%) [9]: 75%
- Population Hoechst High Intensity Objects (%) [9]: 3%
- Population Membrane Permeable-Phenotype (%) [9]: 1%
- Population Mitochondria Different-Phenotype (%) [9]: 31%
- Population Mitotic Cells (%) [9]: 67%
- Population Normal (%) [9]: 96%
- Population Pyknosed Nuclei (%) [9]: 12%
- Population Tubulin-Different-Phenotype (%) [9]: 18%
- Total Cell Count [9]: 641
- Population Apoptotic (%) [10]: 28%
- Population Fragmented Nuclei (%) [10]: 14%
- Population Healthy Nuclei (%) [10]: 78%
- Population Hoechst High Intensity Objects (%) [10]: 4%
- Population Mitochondria Different-Phenotype (%) [10]: 21%
- Population Mitotic Cells (%) [10]: 71%
- Population Normal (%) [10]: 95%
- Population Pyknosed Nuclei (%) [10]: 7%
- Population Tubulin-Different-Phenotype (%) [10]: 14%
- Total Cell Count [10]: 769
- Population Apoptotic (%) [11]: 36%
- Population Fragmented Nuclei (%) [11]: 16%
- Population Healthy Nuclei (%) [11]: 73%
- Population Hoechst High Intensity Objects (%) [11]: 7%
- Population Membrane Permeable-Phenotype (%) [11]: 0%
- Population Mitochondria Different-Phenotype (%) [11]: 42%
- Population Mitotic Cells (%) [11]: 63%
- Population Normal (%) [11]: 92%
- Population Pyknosed Nuclei (%) [11]: 9%
- Population Tubulin-Different-Phenotype (%) [11]: 19%
- Total Cell Count [11]: 412
- Population Apoptotic (%) [12]: 28%
- Population Fragmented Nuclei (%) [12]: 13%
- Population Healthy Nuclei (%) [12]: 74%
- Population Mitochondria Different-Phenotype (%) [12]: 43%
- Population Mitotic Cells (%) [12]: 71%
- Population Pyknosed Nuclei (%) [12]: 12%
- Population Tubulin-Different-Phenotype (%) [12]: 15%
- Total Cell Count [12]: 398

Compound: Cc1cc(NC(=O)NCCN2CCC(O)(Cc3ccccc3)CC2)c2ccccc2n1 [PALOSURAN]
- Population Apoptotic (%) [1]: 36%
- Population Fragmented Nuclei (%) [1]: 7%
- Population Healthy Nuclei (%) [1]: 77%
- Population Hoechst High Intensity Objects (%) [1]: 6%
- Population Membrane Permeable-Phenotype (%) [1]: 0%
- Population Mitochondria Different-Phenotype (%) [1]: 42%
- Population Mitotic Cells (%) [1]: 63%
- Population Normal (%) [1]: 93%
- Population Pyknosed Nuclei (%) [1]: 14%
- Population Tubulin-Different-Phenotype (%) [1]: 25%
- Total Cell Count [1]: 373
- Population Apoptotic (%) [2]: 48%
- Population Fragmented Nuclei (%) [2]: 9%
- Population Healthy Nuclei (%) [2]: 81%
- Population Hoechst High Intensity Objects (%) [2]: 9%
- Population Mitochondria Different-Phenotype (%) [2]: 57%
- Population Mitotic Cells (%) [2]: 52%
- Population Normal (%) [2]: 90%
- Population Pyknosed Nuclei (%) [2]: 8%
- Population Tubulin-Different-Phenotype (%) [2]: 26%
- Total Cell Count [2]: 326
- Population Apoptotic (%) [3]: 38%
- Population Fragmented Nuclei (%) [3]: 5%
- Population Healthy Nuclei (%) [3]: 81%
- Population Hoechst High Intensity Objects (%) [3]: 8%
- Population Membrane Permeable-Phenotype (%) [3]: 0%
- Population Mitochondria Different-Phenotype (%) [3]: 53%
- Population Mitotic Cells (%) [3]: 61%
- Population Normal (%) [3]: 91%
- Population Pyknosed Nuclei (%) [3]: 12%
- Population Tubulin-Different-Phenotype (%) [3]: 41%
- Total Cell Count [3]: 461
- Population Apoptotic (%) [4]: 61%
- Population Healthy Nuclei (%) [4]: 75%
- Population Mitochondria Different-Phenotype (%) [4]: 76%
- Population Mitotic Cells (%) [4]: 38%
- Population Pyknosed Nuclei (%) [4]: 18%
- Population Tubulin-Different-Phenotype (%) [4]: 42%
- Total Cell Count [4]: 346
- Population Apoptotic (%) [5]: 17%
- Population Fragmented Nuclei (%) [5]: 9%
- Population Healthy Nuclei (%) [5]: 78%
- Population Hoechst High Intensity Objects (%) [5]: 6%
- Population Membrane Permeable-Phenotype (%) [5]: 0%
- Population Mitochondria Different-Phenotype (%) [5]: 24%
- Population Mitotic Cells (%) [5]: 82%
- Population Normal (%) [5]: 93%
- Population Pyknosed Nuclei (%) [5]: 11%
- Population Tubulin-Different-Phenotype (%) [5]: 19%
- Total Cell Count [5]: 511
- Population Apoptotic (%) [6]: 46%
- Population Fragmented Nuclei (%) [6]: 10%
- Population Healthy Nuclei (%) [6]: 76%
- Population Hoechst High Intensity Objects (%) [6]: 4%
- Population Mitochondria Different-Phenotype (%) [6]: 45%
- Population Mitotic Cells (%) [6]: 53%
- Population Normal (%) [6]: 95%
- Population Pyknosed Nuclei (%) [6]: 13%
- Population Tubulin-Different-Phenotype (%) [6]: 14%
- Total Cell Count [6]: 343
- Population Apoptotic (%) [7]: 35%
- Population Fragmented Nuclei (%) [7]: 8%
- Population Healthy Nuclei (%) [7]: 79%
- Population Hoechst High Intensity Objects (%) [7]: 4%
- Population Membrane Permeable-Phenotype (%) [7]: 0%
- Population Mitochondria Different-Phenotype (%) [7]: 43%
- Population Mitotic Cells (%) [7]: 64%
- Population Normal (%) [7]: 95%
- Population Pyknosed Nuclei (%) [7]: 11%
- Population Tubulin-Different-Phenotype (%) [7]: 32%
- Total Cell Count [7]: 598
- Population Apoptotic (%) [8]: 51%
- Population Fragmented Nuclei (%) [8]: 7%
- Population Healthy Nuclei (%) [8]: 83%
- Population Hoechst High Intensity Objects (%) [8]: 6%
- Population Mitochondria Different-Phenotype (%) [8]: 64%
- Population Mitotic Cells (%) [8]: 48%
- Population Normal (%) [8]: 93%
- Population Pyknosed Nuclei (%) [8]: 9%
- Population Tubulin-Different-Phenotype (%) [8]: 26%
- Total Cell Count [8]: 396
- Population Apoptotic (%) [9]: 19%
- Population Fragmented Nuclei (%) [9]: 15%
- Population Healthy Nuclei (%) [9]: 79%
- Population Hoechst High Intensity Objects (%) [9]: 3%
- Population Membrane Permeable-Phenotype (%) [9]: 1%
- Population Mitochondria Different-Phenotype (%) [9]: 16%
- Population Mitotic Cells (%) [9]: 80%
- Population Normal (%) [9]: 96%
- Population Pyknosed Nuclei (%) [9]: 5%
- Population Tubulin-Different-Phenotype (%) [9]: 12%
- Total Cell Count [9]: 938
- Population Apoptotic (%) [10]: 32%
- Population Fragmented Nuclei (%) [10]: 13%
- Population Healthy Nuclei (%) [10]: 81%
- Population Membrane Permeable-Phenotype (%) [10]: 0%
- Population Mitochondria Different-Phenotype (%) [10]: 24%
- Population Mitotic Cells (%) [10]: 67%
- Population Tubulin-Different-Phenotype (%) [10]: 15%
- Total Cell Count [10]: 552
- Population Apoptotic (%) [11]: 29%
- Population Fragmented Nuclei (%) [11]: 15%
- Population Healthy Nuclei (%) [11]: 75%
- Population Hoechst High Intensity Objects (%) [11]: 5%
- Population Membrane Permeable-Phenotype (%) [11]: 0%
- Population Mitochondria Different-Phenotype (%) [11]: 34%
- Population Mitotic Cells (%) [11]: 70%
- Population Normal (%) [11]: 94%
- Population Pyknosed Nuclei (%) [11]: 8%
- Population Tubulin-Different-Phenotype (%) [11]: 17%
- Total Cell Count [11]: 874
- Population Apoptotic (%) [12]: 41%
- Population Fragmented Nuclei (%) [12]: 9%
- Population Healthy Nuclei (%) [12]: 84%
- Population Hoechst High Intensity Objects (%) [12]: 4%
- Population Mitochondria Different-Phenotype (%) [12]: 42%
- Population Mitotic Cells (%) [12]: 58%
- Population Normal (%) [12]: 95%
- Population Pyknosed Nuclei (%) [12]: 6%
- Population Tubulin-Different-Phenotype (%) [12]: 19%
- Total Cell Count [12]: 570
